Source: ChEMBL document CHEMBL1153564 (Antimicrob Agents Chemother, 2008)
Converted amounts (≈) assume the structure as drawn. The source made the active and inactive calls. The rule behind the calls is not given here. Starred links: 1 amine or outer side, 2 acyl side, 3 side chain; linkers in the order of their positions; H or OH if unused. Positions of bridges follow the written chain, without caps; N, C: chain ends. Non-standard residues stand in square brackets, D forms with d. Residues, ends and D or L forms follow the SMILES beside them. *: point of attachment. pTerphenylCO(4''-OnC5H11) = CCCCCOc1ccc(-c2ccc(-c3ccc(C(=O)*)cc3)cc2)cc1; Orn(4R-OH,5R-OH) = O=C([C@H](C[C@@H](O)[C@@H](O)N[*:3])N[*:1])[*:2]; hTyr(3S-OH,4S-OH) = N[C@H](C(=O)O)[C@H](O)[C@@H](O)c1ccc(O)cc1; Pro(3S-OH,4S-Me) = C[C@H]1CN[C@H](C(=O)O)[C@H]1O; Hyp = O=C(O)[C@@H]1C[C@@H](O)CN1

Assays:
[1] = system: Nakaseomyces glabratus; test: Antifungal activity against Candida glabrata 5376 infected in neutropenic ICR/Swiss mouse candidiasis model assessed as […] burden per kidney administered intraperitoneally once every 96 hrs measured per 96 hrs; format: functional; details: Nakaseomyces glabratus, 5376, Kidney, ip
Summary of the method: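 Neutropenic ICR/Swiss mice infected i.v. with the strain; therapy began 2 h later. Total doses of 1.25–320 mg/kg/96 h were given i.p. as 1, 2, 4 or 6 doses (q96h, q48h, q24h, q16h), three mice per regimen. Kidney CFU were counted after 4 days. Effect is the change from untreated controls at the end of therapy.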

[2] = system: Candida albicans; test: Antifungal activity against Candida albicans 580 infected in neutropenic ICR/Swiss mouse candidiasis model assessed as dose required to maintain […] of 3.81 +/- 0.33 log10CFU per kidney administered intraperitoneally every 24 hrs up to 4 days measured per 24 hrs; format: functional
Summary of the method: (§1)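 Neutropenic mice (cyclophosphamide sc on days −4, −1 and +2) were infected iv 2 h before therapy. Five total doses from 0.078 to 20 mg/kg/24 h were given ip q24h for 4 days, three mice per regimen. Kidney CFU were measured at the end of therapy. Static and 1-log-kill doses were derived from a Hill sigmoid dose-effect fit.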

[3] = system: Candida albicans; test: Antifungal activity against Candida albicans K-1 infected in neutropenic ICR/Swiss mouse candidiasis model assessed as prolongation of fungal growth suppression at 1.25 mg/kg, ip administered 2 hrs postinfection as single dose by time-kill assay; format: functional; details: route intraperitoneal
Summary of the method: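 Single ip dose of 1.25, 5 or 20 mg/kg given 2 h after iv infection of neutropenic mice. Groups of 3 treated and 3 control mice sampled at 1–24 h intervals over 96 h. Kidney homogenates plated on SDA, 24 h at 35°C. PAFE = time for treated burden to rise 1 log10 CFU/kidney after serum level fell below MIC, minus the same time in controls.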

[4] = system: Candida albicans; test: Antifungal activity against Candida albicans K-1 infected in neutropenic ICR/Swiss mouse candidiasis model assessed as […] burden per kidney administered intraperitoneally every 16 hrs up to 4 days measured per 96 hrs; format: functional; details: K-1, Kidney, ip
Summary of the method: (§2)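 Neutropenic mice were infected iv with C. albicans K-1 2 h before therapy. Total doses of 1.25, 5, 20, 80 and 320 mg/kg/96 h were split into 1, 2, 4 or 6 ip doses (q96h, q48h, q24h, q16h), three mice per regimen. Effect is the log10 CFU/kidney relative to untreated controls at 96 h. Static and 1-log doses were taken from a Hill model fit.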

[5] = system: Candida albicans; test: Antifungal activity against Candida albicans K-1 infected in neutropenic ICR/Swiss mouse candidiasis model assessed as dose required to maintain […] of 3.90 +/- 0.15 log10CFU per kidney administered intraperitoneally every 16 hrs up to 4 days measured per 96 hrs; format: functional; summary of the method: as §2
[6] = system: Candida albicans; test: Antifungal activity against Candida albicans K-1 infected in neutropenic ICR/Swiss mouse candidiasis model assessed as dose required for 1-log10 reduction in […] per kidney administered intraperitoneally every 24 hrs up to 4 days measured per 96 hrs; format: functional; summary of the method: as §2
[7] = system: Candida albicans; test: Antifungal activity against Candida albicans K-1 infected in neutropenic ICR/Swiss mouse candidiasis model assessed as […] burden per kidney administered intraperitoneally every 48 hrs up to 4 days measured per 96 hrs; format: functional; details: K-1, Kidney, ip; summary of the method: as §2
[8] = system: Candida albicans; test: Antifungal activity against Candida albicans K-1 infected in neutropenic ICR/Swiss mouse candidiasis model assessed as dose required for 1-log10 reduction in […] per kidney administered intraperitoneally every 24 hrs up to 4 days measured per 24 hrs; format: functional
[9] = system: Candida albicans; test: Antifungal activity against Candida albicans 98-210 infected in neutropenic ICR/Swiss mouse candidiasis model assessed as dose required for 1-log10 reduction in […] per kidney administered intraperitoneally every 24 hrs up to 4 days measured per 24 hrs; format: functional; summary of the method: as §1
[10] = system: Nakaseomyces glabratus; test: Antifungal activity against Candida glabrata 513 infected in neutropenic ICR/Swiss mouse candidiasis model assessed as dose required for 1-log10 reduction in […] per kidney administered intraperitoneally every 24 hrs up to 4 days measured per 24 hrs; format: functional
Summary of the method: (§3)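 Neutropenic mouse disseminated candidiasis, with i.p. therapy starting 2 h after i.v. infection. Five total doses of 0.078–20 mg/kg/24 h were given q24h for 4 days, three mice per dose. Kidney CFU were counted at the end and compared with untreated controls. The dose giving a 1 log10 CFU/kidney reduction was derived from the sigmoid Hill dose–effect model.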

[11] = system: Nakaseomyces glabratus; test: Antifungal activity against Candida glabrata 5592 infected in neutropenic ICR/Swiss mouse candidiasis model assessed as dose required for 1-log10 reduction in […] per kidney administered intraperitoneally every 24 hrs up to 4 days measured per 24 hrs; format: functional; summary of the method: as §3
[12] = system: Nakaseomyces glabratus; test: Antifungal activity against Candida glabrata 5376 infected in neutropenic ICR/Swiss mouse candidiasis model assessed as dose required for 1-log10 reduction in […] per kidney administered intraperitoneally every 24 hrs up to 4 days measured per 24 hrs; format: functional; summary of the method: as §3
[13] = system: Nakaseomyces glabratus; test: Antifungal activity against Candida glabrata 570 assessed as complete growth inhibition after 24 hrs by CLSI end point method; format: functional; details: Nakaseomyces glabratus, 570, 24 h
Summary of the method: (§4)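 Two end points were read against the drug-free control well: partial growth inhibition (the CLSI end point) and complete inhibition. Run in duplicate on four separate occasions; the value is the mean. Drug stock was made in DMSO and diluted in 0.9% NaCl.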

[14] = system: Nakaseomyces glabratus; test: Antifungal activity against Candida glabrata 513 assessed as complete growth inhibition after 24 hrs by CLSI end point method; format: functional; details: Nakaseomyces glabratus, 513, 24 h; summary of the method: as §4
[15] = system: Nakaseomyces glabratus; test: Antifungal activity against Candida glabrata 34341 infected in neutropenic ICR/Swiss mouse candidiasis model assessed as fungal count per kidney administered 2 hrs postinfection measured up to 48 hrs; format: functional
Summary of the method: (§5)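 Female ICR/Swiss mice (23–27 g) made neutropenic with cyclophosphamide s.c. (150 mg/kg day −4, 100 mg/kg day −1, 100 mg/kg day +2). Infected by tail vein with 0.1 ml inoculum (~6.1 log10 CFU/ml). Kidneys of untreated mice were homogenised and plated on SDA for 24 h at 35°C. Growth over 48 h is given as log10 CFU/kidney.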

[16] = system: Nakaseomyces glabratus; test: Antifungal activity against Candida glabrata 5592 infected in neutropenic ICR/Swiss mouse candidiasis model assessed as fungal count per kidney administered 2 hrs postinfection measured up to 48 hrs; format: functional; summary of the method: as §5
[17] = system: Mus musculus; test: Cmax in serum of neutropenic ICR/Swiss mouse candidiasis model at 20 mg/kg, ip up to 4 hrs by reverse-phase high-pressure liquid chromatography; format: ADME, organism-based; set-up: dose 20 mg/kg, route intraperitoneal; details: in vivo
Summary of the method: (§6)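 Infected neutropenic ICR/Swiss mice given single ip doses (5, 20 or 80 mg/kg; 0.2 ml); serum from three isoflurane-anaesthetised mice at 1, 4, 8, 12, 24 and 48 h, stored at −80°C, assayed by reverse-phase HPLC with fluorescence detection, loratadine internal standard, linear 10–50,000 ng/ml. Noncompartmental analysis; half-life by nonlinear least squares.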

[18] = Elimination half life in serum of neutropenic ICR/Swiss mouse candidiasis model at 20 mg/kg, ip by reverse-phase high-pressure liquid chromatography; format: ADME, organism-based; set-up: dose 20 mg/kg, route intraperitoneal; details: read-out: beta t1/2 (converted); summary of the method: as §6
[19] = system: Nakaseomyces glabratus; test: Antifungal activity against Candida glabrata 5376 infected in neutropenic ICR/Swiss mouse candidiasis model assessed as reduction of […] in kidney at 1.25 mg/kg, ip administered 2 hrs postinfection as single dose measured after 96 hrs post dosing by time-kill assay; format: functional, organism-based; set-up: dose 1.25 mg/kg
Summary of the method: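 Neutropenic mice given a single ip dose (1.25, 5 or 20 mg/kg) 2 h after tail-vein infection. Kidneys from 3 mice per time point collected nine times over 96 h. Homogenates serially diluted 1:10 and plated on SDA, 24 h at 35°C. Detection limit 100 CFU/ml.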

What does the source list for `CCCCCOc1ccc(-c2ccc(-c3ccc(C(=O)N[C@H]4C[C@@H](O)[C@@H](O)NC(=O)[C@@H]5[C@@H](O)[C@@H](C)CN5C(=O)[C@H]([C@@H](C)O)NC(=O)[C@H]([C@H](O)[C@@H](O)c5ccc(O)cc5)NC(=O)[C@@H]5C[C@@H](O)CN5C(=O)[C@H]([C@@H](C)O)NC4=O)cc3)cc2)cc1` [ANIDULAFUNGIN] ({pTerphenylCO(4''-OnC5H11)}-[Orn(4R-OH,5R-OH)]T[Hyp][hTyr(3S-OH,4S-OH)]T[Pro(3S-OH,4S-Me)]; lactam 1-C)?
ED50 [1]: 8.12 mg/kg; Activity [2]: 0.94 mg/kg; Activity [3]: 56 h; ED50 [4]: 8.74 mg/kg; Activity [5]: 16.5 mg/kg; Activity [6]: 8.1 mg/kg; ED50 [7]: 3.14 mg/kg; Activity [8]: 2 mg/kg; Activity [9]: 13 mg/kg; Activity [10]: 4.13 mg/kg; Activity [11]: 11.8 mg/kg; Activity [12]: 7.5 mg/kg; MIC [13]: 0.12 µg/mL (≈ 0.105 µM); MIC [14]: 0.12 µg/mL (≈ 0.105 µM); log10cfu [15]: 1.82; log10cfu [16]: 2.1; Cmax [17]: 24000 ng/mL; half-life [18]: 14.7 h; Activity [19]: Active
